# T cruzi intra – inhibitors of intracellular Trypanosoma cruzi | intracellular Trypanosoma cruzi in host cells, plate reader | activity score (inhibition), % at 5.01 µM | 22,000 compounds, 4.9% hits; in the data active = activity score above about 55%;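 note: parasites and compound incubated about four days before reading; 0% = median of neutral control wells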
# INS-1E ATP HTS – preserves ATP levels in cytokine-treated INS-1E cells. INS-1E cytokine-induced death, ATP luminescence, 48 h; normalised: neutral wells 0, positive control 100. protection from cytokine-induced ATP loss, % at 10 µM. 20,000 compounds, 0.1% hits;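 active = mean replicate protection from cytokine-induced ATP loss at least 50% and at least 75% of replicates each reaching 50%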
#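 Assay system: INS-1E rat cells / Quantity: 8000 cells per well / Medium: RPMI without phenol red, 5% FBS / Probe or stimulus: three-cytokine cocktail (IFN-γ, TNF-α, IL-1β) / Dosing: one compound concentration, pin transfer / Timing: 48 h co-treatment, 10 min post-lysis read / Technique: CellTiter-Glo luminescence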
# A1 apoptosis 2 – blocks A1, raising caspase activity. MEF A1-2A-BIM cells, caspase-Glo luminescence, 3 h; percent of clofoctol response, DMSO zero. caspase activation, % (test concentration not listed). 24,000 tested, under 10 active; in the data active = caspase activation above about 5.9%
#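 system = A1-2A-BIM-expressing MEF cells | quantity = 2500 MEF cells/well | dosing = 50 nL compound per well, pinned | schedule = overnight cell settling, then 3 h compound exposure, 37 °C | signal = luminescence from DEVD-luciferin Caspase-Glo reagent, 1:1 in 50 mM HEPES, 1 h RT | read-out = Caspase-3/7 activation, seen as rise in luminescence signal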
# An asterisk follows results filed as active; · = no result given. The full list was thinned out, with hits kept by preference.
SMILES,T cruzi intra,INS-1E ATP HTS,A1 apoptosis 2
Cc1ccc(S(=O)(=O)Nc2ccc3c(c2)CC(=O)N([C@H](C)CO)C[C@@H](C)[C@@H](CN(C)S(=O)(=O)c2ccc(C)cc2)O3)cc1,78.3*,-7.4,·
Cc1noc(C)c1S(=O)(=O)Nc1ccc2c(c1)CC(=O)N([C@@H](C)CO)C[C@H](C)[C@@H](CN(C)Cc1ccc(-c3ccccc3)cc1)O2,66.2*,-3.5,0.1
C[C@H](CO)N1C[C@H](C)[C@H](CN(C)Cc2ccc(Cl)c(Cl)c2)Oc2c(NC(=O)c3ccncc3)cccc2C1=O,56.3*,-7.9,0.9
C[C@@H]1CCCCO[C@@H](CN(C)Cc2ccc(Cl)c(Cl)c2)[C@@H](C)CN([C@H](C)CO)C(=O)c2cc(NC(=O)Nc3ccc4c(c3)OCO4)ccc2O1,67.5*,-21.1,0.1
COc1ccc(/C=N/NC(=O)c2ccccc2O)cc1,-17.5,-29.5,-3.1
O=C(CCCCCCC(=O)Nc1ccccc1O)NN=C1CCCC1,-10.3,6.3,·
COc1ccc(CN(C)C[C@@H]2OCCCC[C@H](C)Oc3ccc(NS(=O)(=O)c4ccc(Cl)cc4)cc3C(=O)N([C@@H](C)CO)C[C@@H]2C)cc1,·,·,0.3
O=C(N/N=C/c1ccc(OCCO)cc1)c1ccccn1,-4.7,-12.4,-9.6
Cc1ccc(/C=N/NC(=O)CCCCCCC(=O)Nc2ccccc2O)o1,-3.7,9.0,1.1
C[C@]12CCC3C4(C=CC5(C=C4C(=O)c4cc6ccccc6s4)C[C@@H](O)CC[C@]35C)C1CC[C@@]2(O)CN1CCC(n2c(=O)[nH]c3ccccc32)CC1 (stereo not given in full),·,·,-0.9
O=C(NO)c1cccc(C(=O)N/N=C/Cc2ccccc2)c1,-11.0,-4.3,-1.0
C[C@@H]1CN([C@H](C)CO)C(=O)Cc2cc(N(C)C)ccc2O[C@@H]1CN(C)Cc1ccc(C(F)(F)F)cc1,-4.4,-1.2,-0.8
CCCC[C@H]1OB(O)C[C@H]2C1=C(COc1ccccc1)Cn1c(=O)n(-c3ccccc3)c(=O)n12,·,·,-0.3
NC(=O)[C@@H]1[C@H]2C(=O)O[C@H](c3ccccc3)[C@H](c3ccccc3)N2[C@H](c2ccccc2OCCO)[C@@]12C(=O)Nc1ccc(C#CC3(O)CCCCCC3)cc12,·,·,0.0
C[C@@H]1CN([C@@H](C)CO)C(=O)CCCn2cc(nn2)CO[C@H]1CN(C)Cc1ccc(Oc2ccccc2)cc1,67.5*,-2.0,-0.3
C[C@@H]1CN([C@H](C)CO)C(=O)c2cc(NC(=O)Nc3ccc(F)cc3)ccc2O[C@@H](C)CCCCO[C@@H]1CN(C)Cc1ccc(C(F)(F)F)cc1,·,·,-0.9
O=C(CCCCC(=O)N/N=C/c1ccc(-c2ccccc2)c(F)c1)NO,20.1,60.3*,·
C[C@@H]1CN([C@@H](C)CO)C(=O)Cc2cc(NS(=O)(=O)c3ccc(Cl)cc3)ccc2O[C@H]1CN(C)Cc1ccc2c(c1)OCO2,·,·,-0.5
C[C@H]1CN([C@@H](C)CO)C(=O)CCCn2nncc2CO[C@@H]1CN(C)S(=O)(=O)c1ccc(-c2ccccc2)cc1,83.7*,·,·
C[C@H](CO)N1C[C@H](C)[C@H](CN(C)CC2CCCCC2)Oc2c(NC(=O)c3nc4ccccc4s3)cccc2C1=O,65.8*,-31.5,-0.5
COc1ccc(/C=N/NC(=O)CCCCCC(=O)Nc2ccccc2O)cc1,6.1,7.8,0.4
COc1ccc(NC(=O)Nc2ccc3c(c2)CC(=O)N([C@@H](C)CO)C[C@H](C)[C@H](CN(C)Cc2ccc(-c4ccccc4)cc2)O3)cc1,71.2*,-64.6,-0.8
CN(CCO)c1ccc(/C=N/NC(=O)CCCCCCC(=O)Nc2ccccc2O)cc1,20.8,0.2,0.1
Cc1noc(C)c1S(=O)(=O)Nc1ccc2c(c1)C(=O)N([C@@H](C)CO)C[C@H](C)[C@@H](CN(C)Cc1ccc(-c3ccccc3)cc1)O2,40.9,-18.6,·
C[C@@H]1CN([C@H](C)CO)C(=O)Cc2cc(NS(=O)(=O)c3ccc(F)cc3)ccc2O[C@H]1CN(C)Cc1ccc(-c2ccccc2)cc1,62.1*,-13.2,·
SMILES,T cruzi intra,INS-1E ATP HTS,A1 apoptosis 2
C[C@@H]1CN([C@@H](C)CO)C(=O)Cc2cc(NS(=O)(=O)c3ccc(Cl)cc3)ccc2O[C@@H]1CN(C)S(=O)(=O)c1ccccc1,46.9,9.7,0.6
CC(C)=CCC[C@H](C)C/C=N/NC(=O)c1ccccn1,-9.4,6.3,1.6
C[C@@H]1CN([C@H](C)CO)C(=O)c2cccc(NC(=O)c3ccncc3)c2O[C@H]1CN(C)Cc1ccncc1,-16.0,4.4,0.9
C[C@@H]1CCCCO[C@H](CN(C)Cc2ccc(C(F)(F)F)cc2)[C@@H](C)CN([C@H](C)CO)C(=O)c2cc(NC(=O)NC3CCCCC3)ccc2O1,44.4,-14.4,·
C[C@@H]1CN([C@@H](C)CO)C(=O)Cc2cc(NS(=O)(=O)c3ccccc3)ccc2O[C@@H]1CN(C)Cc1ccc(Oc2ccccc2)cc1,44.7,-20.3,0.1
Cc1ccc(S(=O)(=O)Nc2ccc3c(c2)CC(=O)N([C@@H](C)CO)C[C@@H](C)[C@@H](CN(C)S(=O)(=O)c2ccc(Cl)cc2)O3)cc1,62.4*,1.1,0.3
Cc1ccc(S(=O)(=O)Nc2ccc3c(c2)CC(=O)N([C@H](C)CO)C[C@H](C)[C@@H](CN(C)S(=O)(=O)c2ccc(Cl)cc2)O3)cc1,·,·,-0.3
O=C(NO)c1ccc(C(=O)N/N=C/c2ccc3ccccc3c2O)cc1,13.9,-61.6,0.1
C[C@H](CO)N1C[C@H](C)[C@@H](CN(C)Cc2ccc(-c3ccccc3)cc2)Oc2ccc(NC(=O)Nc3ccc(C(F)(F)F)cc3)cc2CC1=O,·,·,-0.2
COc1ccc(S(=O)(=O)N(C)C[C@@H]2Oc3c(NC(=O)Nc4cccc5ccccc45)cccc3C(=O)N([C@H](C)CO)C[C@@H]2C)cc1,-4.8,10.8,-0.1
C[C@H]1CN([C@@H](C)CO)C(=O)CCCn2nncc2CO[C@@H]1CN(C)Cc1ccc(C(F)(F)F)cc1,51.9,·,-0.2
C=CC(CO)NS(=O)(=O)c1ccc(Br)cc1 (stereo not given),·,·,-0.7
C[C@H](CO)N1C[C@H](C)[C@@H](CN(C)S(=O)(=O)c2ccc(Cl)cc2)Oc2ccc(NS(=O)(=O)c3ccc(Cl)cc3)cc2C1=O,39.0,-5.0,-0.5
C[C@@H]1CN([C@H](C)CO)C(=O)Cc2cc(NS(=O)(=O)c3ccc(F)cc3)ccc2O[C@H]1CN(C)Cc1ccc(Oc2ccccc2)cc1,66.2*,-45.4,-1.0
Cc1noc(C)c1S(=O)(=O)Nc1ccc2c(c1)CC(=O)N([C@@H](C)CO)C[C@H](C)[C@@H](CN(C)Cc1ccccc1)O2,26.6,2.4,-0.6
C[C@@H]1CN([C@@H](C)CO)C(=O)c2cccc(NS(=O)(=O)c3ccc(Cl)cc3)c2O[C@@H]1CN(C)Cc1ccc(Oc2ccccc2)cc1,66.5*,-87.3,0.1
Cc1ccc(S(=O)(=O)Nc2ccc3c(c2)CC(=O)N([C@H](C)CO)C[C@H](C)[C@@H](CN(C)Cc2ccc(Oc4ccccc4)cc2)O3)cc1,·,·,-2.1
C[C@@H]1CN([C@@H](C)CO)C(=O)CCCn2nncc2CO[C@H]1CN(C)S(=O)(=O)c1ccc(-c2ccccc2)cc1,10.6,-4.1,1.8
Cc1noc(C)c1S(=O)(=O)Nc1ccc2c(c1)CC(=O)N([C@H](C)CO)C[C@@H](C)[C@H](CN(C)Cc1ccc(-c3ccccc3)cc1)O2,57.9*,-30.6,-1.5
